# An excerpt weighted towards active compounds, which were near 3.8% of everything screened.
# NPY-Y1 PAM-ag: potentiates or activates human NPY-Y1 receptor; NPY-Y1 expressing cells, potentiator/agonist activation; activation, % at 3.6 µM; hit rate 0.37% among 220,000; AID 1304; in the data active = activation above about 33%, passing the limit was not always enough;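 also: cells stimulated with NPY at EC10 then isoproterenol at EC100; 0% = low agonist plus stimulus and 100% = saturating agonist plus stimulus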
# NPY-Y2 antag: NPY-Y2 (human) receptor antagonism | hit rate 0.99% among 140,000 | inhibition, % at 2.7 µM | NPY-Y2 expressing cells, antagonist mode | P49146 | AID 793; in the data active = inhibition above about 17%;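 also: 0% = vehicle with agonist challenge and 100% = reference antagonist with challenge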
# Target sequence (P49146 whole entry, looked up): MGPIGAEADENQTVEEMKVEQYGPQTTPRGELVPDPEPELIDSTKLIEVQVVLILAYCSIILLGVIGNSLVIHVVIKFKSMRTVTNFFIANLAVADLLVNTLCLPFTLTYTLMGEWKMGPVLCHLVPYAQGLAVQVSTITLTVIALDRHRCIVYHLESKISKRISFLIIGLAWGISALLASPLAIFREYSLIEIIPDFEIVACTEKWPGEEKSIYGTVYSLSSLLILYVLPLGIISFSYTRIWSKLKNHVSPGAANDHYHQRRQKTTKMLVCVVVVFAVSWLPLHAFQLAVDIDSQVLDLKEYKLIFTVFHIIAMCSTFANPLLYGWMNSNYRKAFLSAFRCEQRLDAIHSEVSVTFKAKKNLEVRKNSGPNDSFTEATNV
# RAM inhibit: blocks the yeast RAM network | inhibition, % at 50 µM | S. cerevisiae dse1pr::URA3 reporter, 5-FOA growth OD615, 2 d; analog-sensitive cbk1-as2 kinase mutant strain | hit rate 1.8% among 190,000 | AID 868;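 active = inhibition above a set limit, 3 SD over mean compound inhibition, cut at about 8.4% in these data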;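 also: 0% = DMSO-only wells with no growth and 100% = 10 µM 1-NA-PP1 full growth; inhibition rescues growth on 5-FOA so higher OD means more RAM inhibition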
# NPY2 pot ag: potentiators or agonists of human neuropeptide Y receptor Y2. P49146. cells expressing NPY-Y2, potentiator/agonist read-out. activation, % at 3.6 µM. hit rate 0.45% among 220,000. AID 1359; in the data active = activation above about 27%;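 also: cells stimulated with NPY near EC25 plus isoproterenol at EC100; 0% = vehicle plus submaximal agonist and 100% = vehicle plus saturating agonist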
# Insulin prom inh: TRM-6 insulin promoter activity inhibition; TRM-6 cells, insulin promoter-eGFP reporter, imaging; reporter expression induced with tamoxifen; inhibition, % at 2 µM; hit rate 0.9% among 130,000; AID 1273;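 active = inhibition above the mean plus 3 SD, with well images judged a real hit on visual review, cut at about 60% in these data, passing the limit was not always enough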
# NPY Y1 blocker: blocks the human neuropeptide Y Y1 receptor; P25929; HEK293-CNG Y1 cells, membrane potential fluorescence; NPY at EC95, then isoproterenol; inhibition, % at 3.6 µM; hit rate 1% among 200,000;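 active = inhibition above the campaign mean inhibition of all tested compounds plus 3 SD, cut at about 20% in these data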;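 also: 0% = DMSO wells given NPY plus isoproterenol and 100% = isoproterenol alone without NPY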
#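 System: HEK293 cells with Y1 receptor plus CNG channel / Probe or stimulus: NPY 25 nM then isoproterenol 1 µM plus Ro 20-1724 25 µM / Compound: one concentration, 3.6 µM, in 0.4% DMSO / Schedule: compound incubation 1 h at room temperature, readout 45 min post-stimulation / Measured by: membrane potential fluorescence / Read-out: % inhibition of NPY effect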
# RAM efflux-def: restores 5-FOA growth of efflux-deficient yeast | shares compounds with RAM inhibit | S. cerevisiae efflux-deficient reporter strain, 5-FOA growth OD615, 2 days | max inhibition, % | 1,200 tested, under 10 active; call rule not given here;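 also: plate controls were vehicle for no effect and reference inhibitor for full effect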
# Starred values were filed as active, the others as inactive; i = inactive; nt = no result given.
SMILES,NPY-Y1 PAM-ag,NPY-Y2 antag,RAM inhibit,NPY2 pot ag,Insulin prom inh,NPY Y1 blocker,RAM efflux-def
Cc1nccc(-c2cccc(NC(=O)c3ccccc3Cl)c2)n1,8,nt,nt,-5,nt,nt,nt
CCCCOc1ccc(C(=O)O)cc1,-14,5,-1,-8,56,6,nt
Cc1ccc(-c2cc(C(F)F)nc(N3CCC(C)CC3)n2)cc1,19,1,12*,13,-22,-2,5
c1cncc(CSc2nnc3ccc(-c4ccco4)nn23)c1,23,nt,0,1,nt,0,nt
Cc1ccc(NC(=O)COC(=O)CN2C(=O)C3CCCCC3C2=O)cc1S(=O)(=O)N1CCOCC1 (stereo not given),-9,2,3,10,-20,-4,nt
COc1ccc(/C=C/C(=O)Nc2cc(S(=O)(=O)N3CCCCC3)ccc2N2CCCCC2)cc1OC,-12,3,12*,9,-3,5,13
COC(=O)c1ccccc1NC(=O)c1ccc(COc2ccc3c(c2)CCC3)cc1,-11,9,14*,5,13,0,5
CCC(C)COC(=O)C(C#N)c1nc2ccccc2nc1N1CCCCC1 (stereo not given),-2,0,18*,-1,64,8,4
CCc1ccccc1N1CCN(S(=O)(=O)c2cc(OC)ccc2OC)CC1,16,1,13*,14,-1,5,2
COc1cc(C(=O)O)cc(Br)c1OC1CCCC1,-42,8,0,-22,-103,7,nt
S=c1[nH]cnc2sc(-c3ccccc3)cc12,-26,nt,2,-1,-79,7,nt
N#Cc1nc(COc2ccccc2)oc1N1CCCCC1,-8,5,0,0,nt,6,nt
CC(=O)N(CCC(c1ccccc1)c1ccco1)Cc1cccs1 (stereo not given),-18,6,28*,-25,-33,5,2
CC(=O)Nc1ccc(S(=O)(=O)Nc2nc3ccccc3nc2-n2ccc(=NC(=O)c3ccc(F)cc3)cc2)cc1,-10,nt,12*,2,nt,0,2
N#CC(c1ccc(F)cc1)c1ccc(C(=O)c2ccccc2)cc1 (stereo not given),-27,5,17*,-5,-9,2,4
Cc1ccc(C2=NN(CC(=O)NCc3ccccn3)C(=O)CC2)cc1,7,2,3,14,-5,-2,nt
CN(C[C@H](Cc1ccccc1)N(C[C@H](CC1CCCCC1)N(CCc1ccccc1)N=O)N=O)N=O,4,nt,5,-6,nt,1,nt
Cc1cc2c(C)ccc(C)c2nc1SCC(=O)c1cccs1,-15,9,14*,-17,-28,9,2
CCc1ccc(C(=O)COC(=O)C(Cc2ccccc2)NC(=O)c2ccc(Cl)cc2)cc1 (stereo not given),9,1,17*,8,-69,1,3
COc1ccccc1/C=C/C(=O)OCC(=O)Nc1c(F)cccc1F,-17,nt,3,-8,nt,0,nt
O=C(/C=C/c1ccccc1)NC(NC(=S)Nc1cccc(O)c1)C(Cl)(Cl)Cl (stereo not given),-38,-1,6,9,26,0,nt
COc1cc(C(=O)NCCCNc2nc3cc(C)c(C)cc3cc2C#N)cc(OC)c1OC,-24,nt,1,-30,nt,-1,nt
CCCS(=O)(=O)c1c(S(=O)(=O)CCC)c2c(N)cccn2c1C(=O)c1ccc(Br)cc1,-3,-3,13*,10,-190,-12,1
CSc1ccc(Cl)c(C(=O)NCCOc2ccccc2)c1,-8,4,1,7,nt,-1,nt
Cc1cc(Cl)ccc1OCC(=O)N/N=C1\CCCc2ccccc21,-33,4,15*,-4,17,5,3
SMILES,NPY-Y1 PAM-ag,NPY-Y2 antag,RAM inhibit,NPY2 pot ag,Insulin prom inh,NPY Y1 blocker,RAM efflux-def
O=C(Nc1ccc(Cl)c(Cl)c1)c1ccc(Cn2cc(Cl)cn2)cc1,2,-1,13*,5,nt,-5,2
Cc1ccc(C(=O)COC(=O)CNS(=O)(=O)c2ccccc2)cc1[N+](=O)[O-],-15,0,2,4,nt,-5,nt
COc1ccc(OC)c(NC(=O)C(Sc2ccccc2)c2ccccc2)c1 (stereo not given),-11,10,14*,-23,-37,14,4
O=C(COc1ccc2c(c1)C(=O)CC1(CCCCC1)O2)NCc1ccccc1,-6,6,12*,-38,-32,18,2
Cc1ccc(N(CC(=O)NCc2ccc(F)cc2)S(=O)(=O)c2cccs2)cc1,2,2,4,-4,-50,3,nt
COc1ccc([C@H]2[C@H](C(=O)C(C)(C)C)N3N=Cc4ccccc4C3[C@]23N=C(c2ccccc2)OC3=O)cc1OC (stereo not given in full),-6,8,2,-9,24,15,nt
N#CC(C(=O)NC1CCCCC1)c1nc2ccccc2nc1N1CCN(c2ccccc2F)CC1 (stereo not given),-11,0,5,-5,nt,-4,nt
Cc1cccc(Cl)c1NC(=O)N1CCCN(c2ncccc2[N+](=O)[O-])CC1,-4,nt,nt,-9,nt,nt,nt
COc1ccccc1-n1c(COc2ccccc2-c2ccccc2)nnc1SCC(=O)c1c(N)n(C)c(=O)n(C)c1=O,9,2,14*,10,2,2,8
Cc1ccc(-c2nnc(Cc3ccc([N+](=O)[O-])cc3)o2)cc1,-15,nt,3,-12,38,2,nt
COc1cc(/C=C(\C#N)c2ccccn2)ccc1OCc1ccc(Cl)cc1,-15,3,12*,-3,nt,2,3
O=C(Nc1nc2c(s1)CCCC2)c1nn(Cc2ccccc2)c(=O)c2ccccc12,10,5,3,-8,3,0,nt
Cc1cc(Cl)nc(Cl)c1C(=O)N1CCOCC1,12,nt,-1,10,nt,0,nt
CCOC(=O)c1c(NC(=O)CSc2nnc(Cc3ccccc3)o2)sc(C)c1C,-45,13,14*,-52,30,10,4
COC(=O)c1ccc(OC)c(CSc2nnc(-c3ccc(C(C)(C)C)cc3)o2)c1,-15,0,14*,1,i,5,4
O=C(NCc1ccccc1)c1cccc(COc2ccc3c(c2)CCC3)c1,-26,6,12*,-17,nt,3,7
Cc1ccc(S(=O)(=O)N2CCCCC2)cc1NC(=O)CSc1nccn1C,6,nt,0,1,-145,0,nt
COc1cc(OC)cc(C(=O)Nc2c(C)nn(-c3ccccc3)c2C)c1,5,nt,0,1,27,6,nt
O=C(CCS(=O)(=O)c1ccc(Cl)cc1)Nc1ccc(N2CCOCC2)cc1,-1,nt,nt,10,nt,nt,nt
CCC(C)[C@@H](CN(N=O)[C@@H](Cc1ccccc1)CN(C)N=O)N(CCc1ccccc1)N=O (stereo not given in full),-7,nt,30*,-3,nt,8,3

# Source: PubChem BioAssay (several laboratories)
